We go through 16 compounds from ChEMBL document CHEMBL1155317, “Design and optimisation of potent gp120-CD4 inhibitors” (Bioorg Med Chem Lett, 2009).

The nature of series [1]: Inhibition of HIV1 NL4-3 gp160 assessed as inhibition of interaction between gp120 and host CD4 receptor by cell-cell fusion assay. On the set-up: species or system Human immunodeficiency virus 1.
Series [2] deals with Human immunodeficiency virus 1. Nature of the series: Antiviral activity against Human immunodeficiency virus 1 NL4-3 infected HeLaP4 cells after 5 days by beta-galactosidase reporter assay. It is filed as functional, organism-based. The settings on record: Human immunodeficiency virus 1, NL4-3, HeLaP4, 120 h. The method in brief: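 HeLa-P4 cells were premixed with NL4-3 virus and added at 10^5 cells/mL to wells containing diluted compound. Plates were incubated for 5 days at 37 °C in humidified 5% CO₂. Infection was quantified with a β-galactosidase reporter assay.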
Background: In a reporter assay the amount or activity of a reporter protein is the signal.

The test system of series [3] is Rattus norvegicus. Description: Unbound volume of distribution in rat at 1 mg/kg, iv and 1 mg/kg, po. Type of series: ADME, organism-based. Conditions: in vivo.
Series [4] is described as follows: Half life in rat at 1 mg/kg, iv and 1 mg/kg, po. Type of series: ADME, organism-based. The settings on record: in vivo.
Series [5] deals with Rattus norvegicus. Description: Unbound clearance in rat at 1 mg/kg, iv and 1 mg/kg, po. Type of series: ADME, organism-based. Conditions: in vivo.
Series [6] is described as follows: Fraction of compound absorbed in rat at 1 mg/kg, iv and 1 mg/kg, po. It is filed as ADME, organism-based. Conditions: in vivo, read-out: Fabs.
The nature of series [7]: Clearance in rat at 1 mg/kg, iv and 1 mg/kg, po. Type of series: ADME, organism-based. Conditions: in vivo.
Series [8] can be described thus: Bioavailability in rat at 1 mg/kg. Type of series: ADME, organism-based. Conditions: in vivo.

With `C[C@H](Oc1cccc2nc(N(C)C)ccc12)C(=O)N1CCN(C(=O)c2ccccc2)C[C@H]1C`, the concentration for half-maximal inhibition (IC50) – broadly, the point on the concentration scale where inhibition reaches its midpoint – in series [1] stood at 3200 nM.

Regarding `CNC(=O)c1cc(OC)c(O[C@@H](C)C(=O)N2CCN(c3nccn3CC3CC3)C[C@H]2C)cn1`, in series [1], the 50% inhibitory concentration (IC50) amounted to 1900 nM.

`CNC(=O)c1cc(OC)c(O[C@@H](C)C(=O)N2CCN(c3n[nH]c4ccccc34)C[C@H]2C)cn1`: the half-maximal inhibitory concentration (IC50) in series [2] worked out at 979 nM; in series [1] it was 42 nM.

Turning to `CNC(=O)c1cc(OC)c(O[C@@H](C)C(=O)N2CCN(c3nccc4[nH]ccc34)C[C@H]2C)cn1`, the IC50 in series [2] is more than 1000 nM; in series [1] it was 29 nM.

Take `CC(Oc1ccnc2ccccc12)C(=O)N1CCN(C(=O)c2ccccc2)C[C@H]1C` (some centres not stated): the 50% inhibitory concentration (IC50) in series [1] is 7430 nM.

On to `CC(Oc1cccc2ccccc12)C(=O)N1CCN(C(=O)c2ccccc2)C[C@H]1C` (some centres not stated), for which the 50% inhibitory concentration (IC50) in series [2] was found to be 1070 nM; in series [1] it was 123 nM.

As for `CNC(=O)c1ccc(O[C@@H](C)C(=O)N2CCN(C(=O)c3ccccc3)C[C@H]2C)c2c(C)n[nH]c12`, in series [1], the concentration for half-maximal inhibition (IC50) was more than 10000 nM.

For `Cc1n[nH]c2cccc(OC(C)C(=O)N3CCN(C(=O)c4ccccc4)C[C@H]3C)c12` (some centres not stated), the half-inhibitory concentration (IC50) in series [2] amounted to 36 nM; in series [1] it was 16 nM.

Turning to `CC(Oc1cccc2cccnc12)C(=O)N1CCN(C(=O)c2ccccc2)C[C@H]1C` (some centres not stated), the half-inhibitory concentration (IC50) in series [2] was found to be 449 nM; in series [1], 433 nM.

Take `CC(Oc1cccc2ccncc12)C(=O)N1CCN(C(=O)c2ccccc2)C[C@H]1C` (some centres not stated): the IC50 in series [2] is 2040 nM; in series [1], 575 nM.

As to `CNC(=O)c1cc(OC)c(O[C@@H](C)C(=O)N2CCN(c3ncnc4[nH]cnc34)C[C@H]2C)cn1`, the concentration for half-maximal inhibition (IC50) in series [1] worked out at 296 nM.

Consider `CC(Oc1cncc2ccccc12)C(=O)N1CCN(C(=O)c2ccccc2)C[C@H]1C` (some centres not stated), for which, in series [1], the half-inhibitory concentration (IC50) was found to be 9370 nM.

Regarding `CNc1ccc2c(O[C@@H](C)C(=O)N3CCN(C(=O)c4ccccc4)C[C@H]3C)cccc2n1`, in the series on Rattus norvegicus [3], the Vdu was 10.5 L/kg. In addition, the IC50 came out at 13 nM in series [2] and 5 nM in series [1]. Moreover, the half-life (as a rule, how long it takes for the measured level to halve) in series [4] is 54 min. In the series on Rattus norvegicus [5], the CL free was 129 mL/min/kg. Moreover, in series [6], the Fa worked out at 60%. In series [7], this compound showed a clearance of 27 mL/min/kg. The bioavailability (commonly the share of a dose that reaches the circulation, judged against a reference dose that is usually intravenous) in series [8] was 42%.

Turning to `CC(Oc1cccc2c(=O)[nH]ccc12)C(=O)N1CCN(C(=O)c2ccccc2)C[C@H]1C` (some centres not stated), the half-maximal inhibitory concentration (IC50) in series [2] was 1050 nM; in series [1], 68 nM.

Consider `Cc1nn(C)c2cccc(OC(C)C(=O)N3CCN(C(=O)c4ccccc4)C[C@H]3C)c12` (some centres not stated), for which the half-maximal inhibitory concentration (IC50) in series [2] came out at 79 nM; in series [1] it was 15 nM.

For `CNC(=O)c1cc(OC)c(O[C@@H](C)C(=O)N2CCN(c3ncccn3)C[C@H]2C)cn1`, the figures for the half-inhibitory concentration (IC50) in series [2] and in series [1] were 1620 nM and 71 nM, respectively.
